Reference: article PMC7497807 (Blood cancer discovery, 2020)
No end group written: not given here.

Target: T1, MBP-ENL (Homo sapiens, UniProt Q03111)
T1 sequence (Q03111 1-559): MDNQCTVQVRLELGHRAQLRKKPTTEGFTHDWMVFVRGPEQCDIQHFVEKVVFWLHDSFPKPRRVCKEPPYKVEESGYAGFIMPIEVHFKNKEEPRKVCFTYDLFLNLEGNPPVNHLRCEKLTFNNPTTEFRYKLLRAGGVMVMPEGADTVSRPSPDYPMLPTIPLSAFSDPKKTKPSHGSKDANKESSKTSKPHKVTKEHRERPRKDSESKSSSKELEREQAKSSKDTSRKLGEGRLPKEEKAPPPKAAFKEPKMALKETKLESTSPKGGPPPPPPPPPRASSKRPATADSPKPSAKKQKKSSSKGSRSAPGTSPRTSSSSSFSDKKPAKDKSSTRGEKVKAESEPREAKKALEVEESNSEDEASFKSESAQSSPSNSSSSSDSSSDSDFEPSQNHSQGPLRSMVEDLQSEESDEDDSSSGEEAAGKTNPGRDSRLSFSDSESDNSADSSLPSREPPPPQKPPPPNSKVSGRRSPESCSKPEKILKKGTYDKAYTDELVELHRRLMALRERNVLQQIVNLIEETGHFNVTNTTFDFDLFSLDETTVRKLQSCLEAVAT
Assay: FA binding of fluorescein-labeled peptides to MBP-ENL
Conditions: fluorescence anisotropy, fluorescein-labeled peptide, MBP-ENL versus MBP-AF9
In short: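 Fluorescence anisotropy titrations of fluoresceinated peptides spanning the AF9-binding motif of each binding partner, run with MBP-ENL and, in parallel, MBP-AF9. A KD was obtained for each protein–peptide pair, and the fold change was taken as AF9 KD/ENL KD. Each measurement was run in three replicates, with error given as SEM.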

Q: “FITC-CBX8: fluorescein-labeled CBX8 peptide (AQGGRPSLIARIPVARILGDPEEE; also: fluorescein-labeled, attachment not given here)” was tested. Which “affinity for ENL compared with affinity for AF9 (in words)” value did it give?
A: Its value is “substantial enhancement in binding”.
